From ChEMBL document CHEMBL3792306, “Antichagasic and trichomonacidal activity of 1-substituted 2-benzyl-5-nitroindazolin-3-ones and 3-alkoxy-2-benzyl-5-nitro-2H-indazoles” (Eur J Med Chem, 2016)

How the values were obtained:
Trypanosoma cruzi [1] = assay: Antichagasic activity against Trypanosoma cruzi CL-B5 epimastigotes […] assessed as growth inhibition after 72 hrs by beta galactosidase reporter gene assay; type: functional, organism-based
In short: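 Then CPRG (200 µM final, pH 7.4) in Triton X-100 added for 3 h at 37 °C, A595 read. Triplicates, three independent runs; IC50 from dose–response of %growth inhibition, mean ± SD.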

[2] = Cytotoxicity against mouse L929 cells after 48 hrs by resazurin assay; type: cell-based; conditions: read-out: LC50
In short: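 L929 fibroblasts, 15×10^3 cells/well in MEM, attached 3 h. Exposed to compounds for 48 h at 37 °C, 5% CO2. Resazurin (2 mM solution in PBS) added for 3 h; fluorescence read at 535/590 nm to give % cytotoxicity. Triplicate wells, three independent runs. LC50 taken from concentration vs %C curves, mean ± SD.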

Trypanosoma cruzi [3] = assay: Antichagasic activity against Trypanosoma cruzi CL-B5 intracellular amastigotes in mouse L929 cells assessed as growth inhibition after 7 days by beta galactosidase reporter gene assay; type: functional, organism-based; conditions: CL-B5, L929, 168 h
In short: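 L929 fibroblasts (10,000/well, MEM) infected overnight at 33 °C, 5% CO₂ with CL-B5 lacZ tissue-culture trypomastigotes (1:6 cell:parasite). Washed, then 7 days with compound in fresh MEM. CPRG (400 µM final, pH 7.4) in 3% Triton X-100 for 3 h at 37 °C, A595. Triplicates; IC50 from %amastigote growth inhibition curves, mean ± SD.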

[4] = Selectivity index, ratio of LC50 for mouse L929 cells to IC50 for Trypanosoma cruzi CL-B5 lacZ epimastigotes […]; type: toxicity, cell-based; conditions: read-out: Ratio LC50/IC50
In short: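 SI = LC50 (L929, 48 h resazurin) / epimastigote IC50. […] CPRG (200 µM final, 0.9% Triton X-100, pH 7.4) added for 3 h at 37 °C, A595 read. Triplicates, n = 3; IC50 from %EGI curves.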

[5] = Selectivity index, ratio of LC50 for mouse L929 cells to IC50 for Trypanosoma cruzi CL-B5 lacZ amastigotes in mouse L929 cells; type: toxicity, cell-based; conditions: read-out: Ratio LC50/IC50
In short: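 SI = LC50 (L929, 48 h resazurin) / amastigote IC50. Amastigotes: L929 cells (10,000/well, MEM) infected overnight at 33 °C with CL-B5 lacZ tissue-culture trypomastigotes (1:6 cell:parasite), washed, then exposed to compounds for 7 days. CPRG (400 µM final, 3% Triton X-100, pH 7.4) added for 3 h at 37 °C, A595 read. Triplicates; IC50 from %AGI curves. Assayed only when epimastigote SI warranted.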

Trypanosoma cruzi [6] = assay: Antichagasic activity against Trypanosoma cruzi Tulahuen amastigotes in mouse L929 cells assessed as growth inhibition after 96 hrs by beta galactosidase reporter gene assay; type: functional, organism-based; conditions: L929, 96 h
In short: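 L929 cells (4000/well, RPMIS) held 24 h at 37 °C, then exposed 2 h to Tulahuen C4 lacZ trypomastigotes (1:10). Infection established 48 h, then compounds for 96 h at 37 °C, 5% CO₂. 500 µM CPRG in 0.5% Nonidet P40 for 18 h, A570. Triplicates; IC50 from %inhibition curves, mean ± SD.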

Trypanosoma cruzi [7] = assay: Antichagasic activity against Trypanosoma cruzi Y strain epimastigotes […] assessed as growth inhibition after 48 hrs by resazurin assay; type: functional, organism-based
In short: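 Y strain epimastigotes (3 × 10⁶/mL, log phase, pre-grown overnight at 28 °C) exposed 48 h at 28 °C, cell-free. Resazurin added for 5 more h, fluorescence read at ex 535/em 590 nm. Triplicates, three independent runs; IC50 from %growth inhibition curves, mean ± SD.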

Trypanosoma cruzi [8] = assay: Antichagasic activity against Trypanosoma cruzi Y strain amastigotes in mouse cardiomyocytes assessed as growth inhibition after 48 hrs by giemsa staining based assay; type: functional, organism-based
In short: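 Primary embryonic Swiss mouse cardiac cells (100,000/well on gelatin-coated coverslips) infected 24 h with Y strain bloodstream trypomastigotes (1:10), washed, then 48 h with compound in DMEM. Bouin-fixed, Giemsa-stained. Infected cells and parasites per infected cell scored in 400 cells in duplicate; endocytic index = product. IC50 from %EI curves, mean ± SD.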

[9] = Cytotoxicity against mouse Cardiomyocytes after 48 hrs by Prestoblue assay; design: species or system Cardiomyocyte; conditions: read-out: LC50
In short: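 Primary embryonic cardiac cells from Swiss mice, grown in DMEM with CaCl2, L-glutamine, 5% FBS and chick embryo extract. Seeded at 6×10^4 cells/well on gelatin, pre-incubated 24 h, then exposed to compounds for 48 h at 37 °C, 5% CO2. Morphology and contractility checked by light microscopy. PrestoBlue added for 5 h, absorbance read at 570/600 nm. Triplicates, n = 3; LC50 from dose–response, mean ± SD.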

Trichomonas vaginalis [10] = assay: Trichomonacidal activity against metronidazole-sensitive Trichomonas vaginalis JH31A#4 trophozoites after 24 hrs by resazurin dye based fluorescence assay; type: functional, organism-based; conditions: JH31A#4, 24 h
In short: (§1)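 Trophozoites in TYM with 10% FBS, 37 °C, 5% CO₂, seeded at 10⁵/mL in glass tubes. After 5 h, compounds added at 9.37–300 µM final (DMSO <0.2%). Viability read by resazurin fluorimetry after 24 h at 37 °C. Metronidazole 25 µM as reference. At least two runs in triplicate; IC50 with 95% limits by probit.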

[11] = Cytotoxicity against african green monkey Vero cells assessed as inhibition of cell growth after 24 hrs by resazurin dye based fluorescence assay; conditions: chlorocebus sabaeus
In short: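 Vero CCL-81 cells (50,000/well, RPMI with 10% FBS) attached 6 h at 37 °C, then 24 h with compound. Resazurin added for 3 h, fluorescence at ex 535/em 590 nm. Triplicates in two independent assays; CC50 and 95% confidence limits by probit analysis.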

[12] = Cytotoxicity against african green monkey Vero cells assessed as inhibition of cell growth at 300 uM after 24 hrs by resazurin dye based fluorescence assay; conditions: chlorocebus sabaeus, read-out: Activity
[13] = Selectivity index, ratio of CC50 for african green monkey Vero cells to IC50 for metronidazole-sensitive Trichomonas vaginalis JH31A#4 trophozoites; type: functional
In short: (§2)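 Selectivity index = Vero CC50 (24 h resazurin, probit) divided by trophozoite IC50 (24 h resazurin, probit) for the named T. vaginalis isolate.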

Trichomonas vaginalis [14] = assay: Trichomonacidal activity against metronidazole-resistant Trichomonas vaginalis IR78 trophozoites after 24 hrs by resazurin dye based fluorescence assay; type: functional, organism-based; conditions: IR78, 24 h; in short: as §1
[15] = Selectivity index, ratio of CC50 for african green monkey Vero cells to IC50 for metronidazole-resistant Trichomonas vaginalis IR78 trophozoites; type: functional; in short: as §2

| Compound | IC50 (Trypanosoma cruzi [1]) | CC50 at 48 h [2] | IC50 (Trypanosoma cruzi [3]) | selectivity ratio [4] | selectivity ratio [5] | IC50 (Trypanosoma cruzi [6]) | IC50 (Trypanosoma cruzi [7]) | IC50 (Trypanosoma cruzi [8]) | CC50 at 48 h [9] | IC50 (Trichomonas vaginalis [10]) | CC50 at 24 h [11] | inhibition at 24 h, 300 µM [12] | Ratio CC50/IC50 [13] | IC50 (Trichomonas vaginalis [14]) | Ratio CC50/IC50 [15] |
| --- | --- | --- | --- | --- | --- | --- | --- | --- | --- | --- | --- | --- | --- | --- | --- |
| O=c1c2cc([N+](=O)[O-])ccc2n(CCO)n1Cc1ccccc1 | 1.58 µM | > 256 µM | 0.22 µM | > 162 | > 1160 | 0.81 µM | 3.18 µM | 0.6 µM | > 100 µM | 17.9 µM | > 300 µM | < 20% | >16.7 | – | – |
| O=[N+]([O-])c1ccc2nn(Cc3ccccc3)c(OCCCO)c2c1 | 64.9 µM | > 256 µM | – | > 3.94 | – | – | – | – | – | 7.25 µM | > 300 µM | 14.5% | >41.4 | 9.11 µM | >32.9 |
| O=[N+]([O-])c1ccc2nn(Cc3ccccc3)c(OCCCBr)c2c1 | 39 µM | 59 µM | – | 1.51 | – | – | – | – | – | 18.6 µM | 539 µM | < 20% | 29 | 39.1 µM | 13.8 |
| O=C(Cn1ccnc1[N+](=O)[O-])NCc1ccccc1 [BENZNIDAZOLE] | 22.7 µM | > 256 µM | 0.68 µM | > 11.3 | > 376 | 1.66 µM | – | 1.77 µM | > 100 µM | – | – | – | – | – | – |
